Experimental data published in ChEMBL document CHEMBL3792365, “Dioxol and dihydrodioxin analogs of 2- and 3-phenylacetonitriles as potent anti-cancer agents with nanomolar activity against a variety of human cancer cells” (2016).

What was measured:
Assay type in all cases: functional
[1] = Growth inhibition of human HL-60(TB) cells at 10 uM after 48 hrs by sulforhodamine B assay; settings: HL-60, 48 h, values are per cent of control
M14 = experiment: Growth inhibition of human M14 cells after 48 hrs by sulforhodamine B assay; settings: M14, 48 h
Summary of the method: (§1)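 Five-dose testing against a 60-line human tumor cell panel. GI50 is the drug concentration giving a 50% reduction in net protein increase relative to untreated control cells.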

NCI-H23 [2] = experiment: Growth inhibition of human NCI-H23 cells after 48 hrs by sulforhodamine B assay; settings: NCI-H23, 48 h
Summary of the method: (§2)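 Five-dose concentration series run across a panel of 60 human tumour cell lines. GI50 is taken as the drug concentration giving a 50% reduction in net protein increase relative to untreated control cells.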

786-0 = experiment: Growth inhibition of human 786-0 cells after 48 hrs by sulforhodamine B assay; settings: 786-0, 48 h; summary of the method: as §1
[3] = Growth inhibition of human PC3 cells after 48 hrs by sulforhodamine B assay; settings: PC-3, 48 h; summary of the method: as §2
[4] = Growth inhibition of human UACC62 cells at 10 uM after 48 hrs by sulforhodamine B assay; settings: UACC-62, 48 h, values are per cent of control
A498 = experiment: Growth inhibition of human A498 cells after 48 hrs by sulforhodamine B assay; settings: A498, 48 h; summary of the method: as §1
[5] = Growth inhibition of human SW620 cells after 48 hrs by sulforhodamine B assay; settings: SW-620, 48 h; summary of the method: as §2
[6] = Growth inhibition of human Hs 578T cells after 48 hrs by sulforhodamine B assay; summary of the method: as §1
[7] = Growth inhibition of human RPMI8226 cells after 48 hrs by sulforhodamine B assay; settings: RPMI-8226, 48 h; summary of the method: as §2
[8] = Growth inhibition of human MOLT4 cells after 48 hrs by sulforhodamine B assay; settings: MOLT-4, 48 h; summary of the method: as §2
[9] = Growth inhibition of human MOLT4 cells at 10 uM after 48 hrs by sulforhodamine B assay; settings: MOLT-4, 48 h, values are per cent of control
Malme-3M = experiment: Growth inhibition of human MALME-3M cells at 10 uM after 48 hrs by sulforhodamine B assay; settings: values are per cent of control
MDA-MB-435 = experiment: Growth inhibition of human MDA-MB-435 cells after 48 hrs by sulforhodamine B assay; settings: MDA-MB-435, 48 h; summary of the method: as §1
MCF7 [10] = experiment: Growth inhibition of human MCF7 cells at 10 uM after 48 hrs by sulforhodamine B assay; settings: MCF7, 48 h, values are per cent of control
[11] = Growth inhibition of human HCT15 cells at 10 uM after 48 hrs by sulforhodamine B assay; settings: HCT-15, 48 h, values are per cent of control
KM12 = experiment: Growth inhibition of human KM12 cells after 48 hrs by sulforhodamine B assay; settings: KM12, 48 h; summary of the method: as §1
[12] = Growth inhibition of human IGROV1 cells at 10 uM after 48 hrs by sulforhodamine B assay; settings: IGROV-1, 48 h, values are per cent of control
MDA-MB-231 = experiment: Growth inhibition of human MDA-MB-231 cells after 48 hrs by sulforhodamine B assay; settings: MDA-MB-231, 48 h; summary of the method: as §1
ACHN = experiment: Growth inhibition of human ACHN cells after 48 hrs by sulforhodamine B assay; summary of the method: as §1
[13] = Growth inhibition of human LOXIMVI cells after 48 hrs by sulforhodamine B assay; settings: LOX IMVI; summary of the method: as §1
[14] = Growth inhibition of human HCT116 cells after 48 hrs by sulforhodamine B assay; settings: HCT-116, 48 h; summary of the method: as §1
NCI-H522 [15] = experiment: Growth inhibition of human NCI-H522 cells after 48 hrs by sulforhodamine B assay; settings: NCI-H522, 48 h; summary of the method: as §2
[16] = Growth inhibition of human HOP92 cells at 10 uM after 48 hrs by sulforhodamine B assay; settings: HOP-92, 48 h, values are per cent of control
[17] = Growth inhibition of human SNB19 cells after 48 hrs by sulforhodamine B assay; settings: SNB-19, 48 h; summary of the method: as §2
T47D = experiment: Growth inhibition of human T47D cells at 10 uM after 48 hrs by sulforhodamine B assay; settings: values are per cent of control
[18] = Growth inhibition of human HCC2998 cells at 10 uM after 48 hrs by sulforhodamine B assay; settings: HCC 2998, 48 h, values are per cent of control
MCF7 [19] = experiment: Growth inhibition of human MCF7 cells after 48 hrs by sulforhodamine B assay; settings: MCF7, 48 h; summary of the method: as §1
CCRF-CEM [20] = experiment: Growth inhibition of human CCRF-CEM cells at 10 uM after 48 hrs by sulforhodamine B assay; settings: values are per cent of control
[21] = Growth inhibition of human IGROV1 cells after 48 hrs by sulforhodamine B assay; settings: IGROV-1, 48 h; summary of the method: as §1
[22] = Growth inhibition of human PC3 cells at 10 uM after 48 hrs by sulforhodamine B assay; settings: PC-3, 48 h, values are per cent of control
SR [23] = experiment: Growth inhibition of human SR cells at 10 uM after 48 hrs by sulforhodamine B assay; settings: values are per cent of control
[24] = Growth inhibition of human RPMI8226 cells at 10 uM after 48 hrs by sulforhodamine B assay; settings: RPMI-8226, 48 h, values are per cent of control
[25] = Growth inhibition of human OVCAR3 cells after 48 hrs by sulforhodamine B assay; settings: OVCAR-3, 48 h; summary of the method: as §2
[26] = Growth inhibition of human Hs 578T cells at 10 uM after 48 hrs by sulforhodamine B assay; settings: values are per cent of control
NCI-H23 [27] = experiment: Growth inhibition of human NCI-H23 cells at 10 uM after 48 hrs by sulforhodamine B assay; settings: NCI-H23, 48 h, values are per cent of control
SR [28] = experiment: Growth inhibition of human SR cells after 48 hrs by sulforhodamine B assay; summary of the method: as §2
NCI-H522 [29] = experiment: Growth inhibition of human NCI-H522 cells at 10 uM after 48 hrs by sulforhodamine B assay; settings: NCI-H522, 48 h, values are per cent of control
A549 = experiment: Growth inhibition of human A549/ATCC cells after 48 hrs by sulforhodamine B assay; settings: A549, 48 h; summary of the method: as §1
CCRF-CEM [30] = experiment: Growth inhibition of human CCRF-CEM cells after 48 hrs by sulforhodamine B assay; summary of the method: as §1
MDA-MB-468 = experiment: Growth inhibition of human MDA-MB-468 cells after 48 hrs by sulforhodamine B assay; settings: MDA-MB-468, 48 h; summary of the method: as §1
[31] = Growth inhibition of human UACC257 cells at 10 uM after 48 hrs by sulforhodamine B assay; settings: UACC-257, 48 h, values are per cent of control
SK-MEL-5 = experiment: Growth inhibition of human SK-MEL-5 cells after 48 hrs by sulforhodamine B assay; settings: SK-MEL-5, 48 h; summary of the method: as §2

## COc1cc(/C(C#N)=C/c2ccc3c(c2)OCCO3)cc(OC)c1OC
[1]
  growth, % of control at 10 µM: -46.3%
M14
  GI50: 30 nM
NCI-H23 [2]
  GI50: 160 nM
786-0
  GI50: 40 nM
[3]
  GI50: 60 nM
[4]
  growth, % of control at 10 µM: 45.4%
A498
  GI50: 30 nM
[5]
  GI50: 40 nM
[6]
  GI50: 70 nM
[7]
  GI50: 60 nM
[8]
  GI50: 620 nM
[9]
  growth, % of control at 10 µM: -14.3%
Malme-3M
  growth, % of control at 10 µM: 64.3%
MDA-MB-435
  GI50: 20 nM
MCF7 [10]
  growth, % of control at 10 µM: 14.6%
[11]
  growth, % of control at 10 µM: 16.5%
KM12
  GI50: 50 nM
[12]
  growth, % of control at 10 µM: 25.5%
MDA-MB-231
  GI50: 170 nM
ACHN
  GI50: 80 nM
[13]
  GI50: 60 nM
[14]
  GI50: 30 nM
NCI-H522 [15]
  GI50: 50 nM
[16]
  growth, % of control at 10 µM: -1.7%
[17]
  GI50: 190 nM
T47D
  growth, % of control at 10 µM: 84.4%
[18]
  growth, % of control at 10 µM: 14.9%
MCF7 [19]
  GI50: 40 nM
CCRF-CEM [20]
  growth, % of control at 10 µM: 0.4%
[21]
  GI50: 630 nM
[22]
  growth, % of control at 10 µM: 26.5%
SR [23]
  growth, % of control at 10 µM: -11%
[24]
  growth, % of control at 10 µM: 39.2%
[25]
  GI50: 40 nM
[26]
  growth, % of control at 10 µM: 18.7%
NCI-H23 [27]
  growth, % of control at 10 µM: 20.7%
SR [28]
  GI50: 60 nM
NCI-H522 [29]
  growth, % of control at 10 µM: -27%
A549
  GI50: 60 nM
CCRF-CEM [30]
  GI50: 210 nM
MDA-MB-468
  GI50: 30 nM
[31]
  growth, % of control at 10 µM: 76%
SK-MEL-5
  GI50: 30 nM
